# Results from different studies.
# Each line is one published result; the experiments were not run side by side.
Structure (SMILES),tested on,test,test system,setting,quantity,value
Cc1c(Cc2ccccc2)c(=O)oc2c(C)c(OCC(=O)NN=Cc3ccccc3)ccc12,MDA-MB-231,"cell growth or viability, MTT",,62.5 µg/mL,viability,17.6%
C[C@@H]1CC[C@@H]([C@](O)(CNCc2cccc3ccccc23)COCc2ccccc2)[C@H](OCc2ccccc2)C1,MDA-MB-231,"cell growth or viability, MTT",,"30 µM, 72 h",inhibition,98%
CCc1c(C)c2ccc(OCc3nnc(S)n3N)c(C)c2oc1=O,MDA-MB-231,"cell growth or viability, MTT",,62.5 µg/mL,viability,69.4%
COc1ccc(COC[C@@](O)(CNCc2ccccc2)[C@@H]2CC[C@@H](C)C[C@H]2OCc2ccc(OC)cc2)cc1,MDA-MB-231,"cell growth or viability, MTT",,"30 µM, 72 h",inhibition,101%
Cc1c(Cc2ccccc2)c(=O)oc2c(C)c(OCC(=O)NN=Cc3ccc(Cl)cc3)ccc12,MDA-MB-231,"cell growth or viability, MTT",,250 µg/mL,viability,21.2%
C[C@H](NC(=O)CO/N=c1\cc2n(-c3ccc(Cl)cc3)c3ccccc3nc-2cc1Nc1ccc(Cl)cc1)C(=O)OC(C)(C)C,Neisseria gonorrhoeae,microbial growth,ATCC49226,,MIC,3.75 µM
CCOc1ccc2c(C)c(CC)c(=O)oc2c1C,MDA-MB-231,"cell growth or viability, MTT",,31.25 µg/mL,viability,100%
O=C(CO/N=c1\cc2n(-c3ccc(Cl)cc3)c3ccccc3nc-2cc1Nc1ccc(Cl)cc1)NCc1ccc(C(F)(F)F)cc1,Neisseria gonorrhoeae,microbial growth,ATCC49226,,MIC,15 µM
O=C1C(Br)=C(Br)C(=O)c2ccccc21,Lodderomyces parapsilosis,"microbial growth, broth dilution",ATCC22019,24 h,MIC,< 1.56 µg/mL
O=C(O)CNC(=O)CO/N=c1\cc2n(-c3ccc(Cl)cc3)c3ccccc3nc-2cc1Nc1ccc(Cl)cc1,Neisseria gonorrhoeae,microbial growth,ATCC49226,,MIC,1.88 µM
Cc1c(Cc2ccccc2)c(=O)oc2c(C)c(OCC(=O)NN=Cc3ccc([N+](=O)[O-])cc3)ccc12,MDA-MB-231,"cell growth or viability, MTT",,31.25 µg/mL,viability,37.2%
CC(C)/N=c1\cc2n(-c3ccc(Cl)cc3)c3ccccc3nc-2cc1Nc1ccc(Cl)cc1,Neisseria gonorrhoeae,microbial growth,ATCC49226,,MIC,0.94 µM
COc1ccc(COC[C@@](O)(CNCc2ccc(F)cc2)[C@@H]2CC[C@@H](C)C[C@H]2OCc2ccc(OC)cc2)cc1,MDA-MB-231,"cell growth or viability, MTT",,"10 µM, 72 h",inhibition,91.7%
O=C(CO/N=c1\cc2n(-c3ccc(Cl)cc3)c3ccccc3nc-2cc1Nc1ccc(Cl)cc1)NCc1ccc2c(c1)CCO2,Neisseria gonorrhoeae,microbial growth,ATCC49226,,MIC,15 µM
C[C@@H]1CC[C@@H]([C@@](C)(O)Cn2cnc3ccccc32)[C@H](OCc2ccccc2)C1,MDA-MB-231,"cell growth or viability, MTT",,"30 µM, 72 h",inhibition,80%
